Reference: ChEMBL document CHEMBL3861974, “Discovery of a Selective Aurora A Kinase Inhibitor by Virtual Screening” (J Med Chem, 2016)
The source made the active and inactive calls. The calls are words filed in the database; no cut-off is given here.

Assays:
HeLa Kyoto = test: Increase in mitotic index in human HeLa Kyoto cells incubated for 20 hrs; type: functional, cell-based
Procedure, shortened: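 HeLa Kyoto cells were incubated overnight with compound, and the fraction of mitotic cells was scored. The experiment was repeated twice; mean ± SD.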

Aurora kinase A [1] = biological target: T1, Aurora kinase A (Homo sapiens, UniProt O14965); test: Inhibition of His-tagged human Aurora A kinase ([…] residues) expressed in Escherichia coli BL21 (DE3) Rosetta cells using biotinylated STK2 substrate incubated for 30 mins by HTRF assay
T1 sequence (O14965 whole entry): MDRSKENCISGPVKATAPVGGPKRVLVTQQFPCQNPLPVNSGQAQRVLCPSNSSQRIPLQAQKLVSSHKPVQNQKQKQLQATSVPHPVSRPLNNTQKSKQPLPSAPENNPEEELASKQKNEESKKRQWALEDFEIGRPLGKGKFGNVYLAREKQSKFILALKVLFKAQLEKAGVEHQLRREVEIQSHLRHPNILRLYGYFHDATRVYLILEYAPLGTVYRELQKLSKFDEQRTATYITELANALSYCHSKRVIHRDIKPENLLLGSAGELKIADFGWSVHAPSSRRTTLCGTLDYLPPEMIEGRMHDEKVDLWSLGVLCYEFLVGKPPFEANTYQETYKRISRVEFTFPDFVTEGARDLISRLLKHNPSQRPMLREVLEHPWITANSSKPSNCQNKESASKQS

[2] = biological target: Aurora kinase B/Inner centromere protein (Homo sapiens, UniProt Q96GD4); test: Inhibition of Aurora-B/INCENP (unknown origin) using biotinylated STK2 substrate incubated for 30 mins by HTRF assay; type: protein-complex assay
Aurora kinase B/Inner centromere protein, sequence (Q96GD4 whole entry): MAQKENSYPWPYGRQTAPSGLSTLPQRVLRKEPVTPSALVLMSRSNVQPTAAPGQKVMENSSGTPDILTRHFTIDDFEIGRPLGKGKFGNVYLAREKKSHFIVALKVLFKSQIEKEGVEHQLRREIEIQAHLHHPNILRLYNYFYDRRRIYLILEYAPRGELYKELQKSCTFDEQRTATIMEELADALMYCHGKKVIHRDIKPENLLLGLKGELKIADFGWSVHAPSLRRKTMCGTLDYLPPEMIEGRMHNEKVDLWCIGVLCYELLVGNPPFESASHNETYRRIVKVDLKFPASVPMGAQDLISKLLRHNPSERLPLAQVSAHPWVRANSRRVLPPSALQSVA
Aurora kinase B/Inner centromere protein, sequence (Q9NQS7 whole entry, further chain): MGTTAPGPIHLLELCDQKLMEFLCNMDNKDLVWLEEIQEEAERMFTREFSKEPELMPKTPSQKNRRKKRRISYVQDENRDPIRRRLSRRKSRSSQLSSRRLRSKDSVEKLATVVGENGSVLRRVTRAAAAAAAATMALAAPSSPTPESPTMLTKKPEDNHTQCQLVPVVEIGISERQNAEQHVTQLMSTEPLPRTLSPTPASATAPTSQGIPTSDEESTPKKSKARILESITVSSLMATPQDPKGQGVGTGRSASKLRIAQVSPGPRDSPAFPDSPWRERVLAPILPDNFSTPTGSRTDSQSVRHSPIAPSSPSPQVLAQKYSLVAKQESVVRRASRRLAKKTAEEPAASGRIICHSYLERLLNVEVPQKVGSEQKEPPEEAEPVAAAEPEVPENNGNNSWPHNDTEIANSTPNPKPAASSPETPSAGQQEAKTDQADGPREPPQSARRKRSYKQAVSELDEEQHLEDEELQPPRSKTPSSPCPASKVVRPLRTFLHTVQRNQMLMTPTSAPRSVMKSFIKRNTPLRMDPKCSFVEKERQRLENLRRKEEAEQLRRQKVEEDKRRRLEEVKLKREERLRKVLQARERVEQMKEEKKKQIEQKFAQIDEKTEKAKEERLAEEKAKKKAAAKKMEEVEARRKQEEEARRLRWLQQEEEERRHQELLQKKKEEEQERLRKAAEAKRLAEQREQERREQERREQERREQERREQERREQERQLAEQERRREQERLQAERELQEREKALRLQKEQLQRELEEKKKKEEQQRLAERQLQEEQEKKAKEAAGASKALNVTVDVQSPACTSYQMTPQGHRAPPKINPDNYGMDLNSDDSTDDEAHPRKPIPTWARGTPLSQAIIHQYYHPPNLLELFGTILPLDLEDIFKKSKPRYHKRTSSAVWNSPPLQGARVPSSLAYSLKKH
Procedure, shortened: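 Biochemical kinase inhibition was read by HTRF with 20 µM ATP. Aurora B was assayed as its complex with the activator INCENP. For Aurora A, IC50 curves were recorded at different TPX2 concentrations.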

Homo sapiens = species: Homo sapiens; test: Selectivity index, ratio of IC50 for Aurora-B/INCENP (unknown origin) to IC50 for His-tagged human Aurora A kinase ([…] residues) expressed in Escherichia coli BL21 (DE3) Rosetta cells
Aurora kinase A [3] = biological target: T1, Aurora kinase A; test: Inhibition of Aurora A kinase autophosphorylation at Thr288 in human HeLa Kyoto cells incubated for 20 hrs; type: cell-based
Aurora kinase B [4] = biological target: T2, Aurora kinase B (Homo sapiens, UniProt Q96GD4); conditions: HeLa Kyoto, 2.5 uM
T2 sequence (Q96GD4 whole entry): as the sequence (Q96GD4 whole entry) above

Aurora kinase B [5] = biological target: T2, Aurora kinase B; conditions: HeLa Kyoto, 2.5 uM; remark: listed apart in the source

SMILES | IC50 (Aurora kinase A [1]) | also measured
COc1cc(Nc2ncc3c(n2)-c2ccc(Cl)cc2C(c2c(F)cccc2OC)=NC3)ccc1C(=O)O | – | Activity (HeLa Kyoto): Dose-dependent effect
O=c1[nH]c2ccccc2n1-c1nc2cc(C(F)(F)F)ccc2[nH]1 | > 70000 nM | –
O=c1[nH]c2cc(Cl)ccc2n1-c1nc2ccccc2[nH]1 | > 200000 nM | –
Cc1ccc2[nH]c(-n3c(=O)[nH]c4ccccc43)nc2c1 | 7800 nM | –
CN1C(=O)/C(=C/c2ccncc2)S/C1=N\c1ccccc1 | 9000 nM | –
CCc1cccc(/N=C2\S/C(=C\c3ccncc3)C(=O)N2C)c1 | 4900 nM | –
CCc1ccccc1/N=C1\S/C(=C\c2ccncc2)C(=O)N1C | 52000 nM | –
CCc1ccc(/N=C2\S/C(=C\c3ccncc3)C(=O)N2CCOC)cc1 | 480 nM | –
CCCc1ccc(/N=C2\S/C(=C\c3ccncc3)C(=O)N2C)cc1 | 1900 nM | –
O=c1[nH]c2ccccc2n1-c1nc2ccccc2[nH]1 | 6500 to 7000 nM | –
O=c1[nH]c2ccccc2n1-c1nc2cc(Br)ccc2[nH]1 | 9000 nM | –
Cc1ccc(/N=C2\S/C(=C\c3ccncc3)C(=O)N2C)cc1C | 2000 nM | –
CNC(=O)c1ccc2[nH]c(=O)n(-c3nc4ccccc4[nH]3)c2c1 | 11000 nM | –
CCc1ccc(/N=C2\S/C(=C\c3ccncc3)C(=O)N2CC2CCCCC2)cc1 | > 200000 nM | –
CC(C)c1ccc(/N=C2\S/C(=C\c3ccncc3)C(=O)N2C)cc1 | 780 nM | –
CCc1ccc(/N=C2/SC3(CC3c3ccnc(N)c3)C(=O)N2C)cc1 (racemic) | > 200000 nM | –
CCc1ccc(/N=C2\SC3(CC3c3ccnc(N)c3)C(=O)N2C)cc1 (racemic) | 76000 nM | –
O=C(O)c1ccc2c(c1)[nH]c(=O)n2-c1nc2ccccc2[nH]1 | 3500 nM | –
COc1cc2c(Nc3ccc(NC(=O)c4ccccc4)cc3)ncnc2cc1OCCCN1CCOCC1 | – | inhibition (Aurora kinase B [4]): Active; inhibition (Aurora kinase B [5]): Active
O=c1[nH]c2cccc(O)c2n1-c1nc2ccccc2[nH]1 | 15000 nM | –
CCc1ccc(/N=C2\SC(Cc3ccnc(N)c3)C(=O)N2C)cc1 (racemic) | 1290 nM | –
CCc1ccc(/N=C2\S/C(=C\c3ccnc(Nc4ccccc4)c3)C(=O)N2C)cc1 | 600 nM | –
O=c1[nH]c2ccc(Cl)cc2n1-c1nc2ccccc2[nH]1 | 23000 nM | –
CNC(=O)c1ccc2c(c1)[nH]c(=O)n2-c1nc2ccccc2[nH]1 | > 50000 nM | –
Cc1cccc2[nH]c(-n3c(=O)[nH]c4ccccc43)nc12 | 14000 nM | –
CCCCc1ccc(/N=C2\S/C(=C\c3ccncc3)C(=O)N2C)cc1 | 3300 nM | –
O=c1[nH]c2c(O)cccc2n1-c1nc2ccccc2[nH]1 | 21000 nM | –
CN1C(=O)/C(=C/c2ccncc2)S/C1=N\c1ccc(C(C)(C)C)cc1 | 1600 nM | –
O=c1[nH]c2ccc(O)cc2n1-c1nc2ccccc2[nH]1 | 12000 nM | –
O=C(O)c1ccc2[nH]c(=O)n(-c3nc4ccccc4[nH]3)c2c1 | 3500 nM | –

Continued by falling IC50 (Aurora kinase A [1]), values first:

IC50 (Aurora kinase A [1]) | SMILES | also measured
430 nM | CCc1ccc(/N=C2/NC(=O)/C(=C/c3ccncc3)S2)cc1 | –
390 nM | CCc1ccc(/N=C2\S/C(=C\c3ccncc3)C(=O)N2C)cc1 | –
380 nM | CCc1ccc(/N=C2\S/C(=C\c3ccncc3)C(=O)N2CC)cc1 | –
370 nM | CN1C(=O)/C(=C/c2ccncc2)S/C1=N\c1ccc(C(F)(F)F)cc1 | –
300 nM | CN1C(=O)/C(=C/c2ccncc2)S/C1=N\c1ccc(Br)cc1 | –
220 nM | CCc1ccc(/N=C2\S/C(=C\c3ccnc(Nc4ccccn4)c3)C(=O)N2C)cc1 | –
190 nM | CCc1ccc(/N=C2\S/C(=C\c3ccnc(NC(=O)CCN)c3)C(=O)N2C)cc1 | IC50 [2]: 10000 nM; Ratio IC50 (Homo sapiens): 53
190 nM | CCc1ccc(/N=C2\S/C(=C\c3ccnc(N)c3)C(=O)N2C)cc1 | IC50 [2]: 23000 nM; Ratio IC50 (Homo sapiens): 121
130 nM | CCc1ccc(/N=C2\S/C(=C\c3ccnc(Nc4ccc(CO)cc4)c3)C(=O)N2C)cc1 | IC50 [2]: 2600 nM; Ratio IC50 (Homo sapiens): 20
25 nM | CCc1ccc(/N=C2\S/C(=C\c3ccnc(Nc4ccc(-c5nnn[nH]5)cc4)c3)C(=O)N2C)cc1 | IC50 [2]: 830 nM; Ratio IC50 (Homo sapiens): 33
24 nM | CCc1ccc(/N=C2\SC(Cc3ccnc(Nc4ccc(C(=O)O)cn4)c3)C(=O)N2C)cc1 (racemic) | IC50 (Aurora kinase A [3]): 24 nM
6.2 nM | CCc1ccc(/N=C2\S/C(=C\c3ccnc(Nc4ccc(C(=O)O)cc4)c3)C(=O)N2C)cc1 | IC50 [2]: 1540 nM; Ratio IC50 (Homo sapiens): 250
6.2 nM | CCc1ccc(/N=C2\S/C(=C\c3ccnc(NC(=O)CCCC(=O)O)c3)C(=O)N2C)cc1 | IC50 [2]: 1400 nM; Ratio IC50 (Homo sapiens): 230
6 nM | CCc1ccc(/N=C2\S/C(=C\c3ccnc(NC(=O)CC(=O)O)c3)C(=O)N2C)cc1 | IC50 [2]: 2700 nM; Ratio IC50 (Homo sapiens): 450
4 nM | CCc1ccc(/N=C2\S/C(=C\c3ccnc(NC(=O)CCC(=O)O)c3)C(=O)N2C)cc1 | IC50 [2]: 1700 nM; Ratio IC50 (Homo sapiens): 415
